Source: PubChem
Hits are enriched below; roughly 3.5% of the tested compounds scored in any of these assays.
MT stabilizer = microtubule stabilizers in HeLa cells, primary screen, imaging, high-content imaging. HeLa tubulin immunostaining HCS, 24 h; share of cells brighter than vehicle mean+2SD. % tubulin-high responders, % at 10 µM. 200,000 tested, 0.83% active. AID 2205, 2009;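 active = plate Z-score above 3 for both tubulin-high and condensed-nucleus cell shares, with cell loss under 80%, at 10 µM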;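 note: anti alpha tubulin signal scored within the nucleus-defined area of each cell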
Yeast lifespan up = compounds extending yeast replicative lifespan, primary screen, S. cerevisiae, OD615. S. cerevisiae growth with nicotinamide; deaD strain in restrictive glucose medium. inhibition of the nicotinamide effect, % at 10 µM. 130,000 tested, 0.68% active;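 active = inhibition above a set limit, placed 3 SD over the median of all compounds, cut at about 26% in these data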
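System: Modified budding yeast, DeaD strain | Buffer or medium: Restrictive glucose medium | Also added: 1.5 mM nicotinamide | Doses: 10 µM single point, 0.25% DMSO | Schedule: 48 h compound exposure at 30 °C, humidified | Detection: Absorbance at 615 nm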
HMGR II inh = inhibitors of E. faecalis class II HMGR, primary screen, biochemical, Enterococcus faecalis. purified E. faecalis HMGR, NADPH absorbance 340 nm kinetic. 190,000 tested, 0.41% active. HMG-CoA reductase (Enterococcus faecalis, mvaE). inhibition, % at 10 µM;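 active = inhibition above a set limit, the median over all tested compounds plus 3 SD, cut at about 9.5% in these data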;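 note: enzyme runs in reverse so mevalonate oxidation gives rising NADPH absorbance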
Yeast growth inh = growth inhibitors of yeast BB579 in restrictive medium, primary screen, yeast lifespan-shortening project, S. cerevisiae | OD615, 48 h | inhibition, % at 10 µM | 140,000 tested, 0.51% active;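 active = inhibition above a set limit, 3 SD over the mean compound inhibition, cut at about 44% in these data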
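Test system: S. cerevisiae DeaD strain BB579 yeast; Medium: restrictive CSMM-D medium; Compound: one dose, 10 µM compound with 0.25% DMSO; Incubation: 4 h cell preincubation, 48 h compound exposure, 30 °C humidified; Signal: OD at 615 nm; Benchmarks: amphotericin B at 10 µg/mL as positive control.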
bCat nuc transl = modulators of beta-catenin nuclear translocation, primary screen, imaging, HeLa cells, immunofluorescence, high-content. nuclear translocation activity, % at 5 µM. 190,000 tested, 0.3% active;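 active = nuclear translocation activity above 50% at 5 µM, with a well cell count of 50 or more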;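 note: per-cell ratio of nuclear to cytoplasmic median beta-catenin stain intensity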
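test system = HeLa cells, endogenous beta-catenin | dosing = single 5 µM dose plus 0.02–20 µM confirmation series | times = compound treatment 24 h, 37°C, 5% CO2 | technique = beta-catenin immunofluorescence imaging with DAPI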
RAM inhibit = inhibitors of the yeast RAM network, primary screen, dse1pr::URA3 reporter, 5-FOA selection; S. cerevisiae dse1pr::URA3 reporter, 5-FOA growth OD615, 2 d; analog-sensitive cbk1-as2 kinase mutant strain; inhibition, % at 50 µM; 190,000 tested, 1.8% active; AID 868, 2007;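 active = inhibition above a set limit, 3 SD over mean compound inhibition, cut at about 8.4% in these data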;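 note: inhibition rescues growth on 5-FOA so higher OD means more RAM inhibition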
A number is an active result; - = inactive; . = no result given.

SMILES | MT stabilizer | Yeast lifespan up | HMGR II inh | Yeast growth inh | bCat nuc transl | RAM inhibit
Cn1nnc(NC(=S)NC(=O)Cc2ccccc2)n1 | - | . | - | . | - | -
CC(=O)Nc1ccc(NC(=O)CSc2nnc3c4ccccc4n(C)c3n2)cc1 | - | . | - | . | - | 8.5
O=C(NC(=S)Nc1cccc(C(F)(F)F)c1)c1csnn1 | - | . | - | . | - | -
Cc1cccc(C)c1NC(=O)CSc1nc(-c2ccco2)cc(C(F)(F)F)n1 | 41 | . | - | - | - | -
Cc1ccc(N=C2NC(=O)/C(=C/C=C/c3ccco3)S2)cc1 | - | - | - | - | - | -
CCOC(=O)c1oc2ccc(S(=O)(=O)n3nc(-c4ccc(Cl)cc4)cc3N)cc2c1C | 17 | - | - | - | - | -
O=C(/C=C/c1cc([N+](=O)[O-])ccc1OC(F)F)NCc1ccc(F)cc1 | - | - | - | - | . | 8.7
COc1ccccc1N(CC(O)CN(c1ccccc1)S(C)(=O)=O)S(=O)(=O)c1ccccc1 (stereo not drawn) | - | - | - | - | - | -
Cc1cccc2cc3c(nc12)SC(=NCC1CCCO1)N(Cc1ccco1)C3 (stereo not drawn) | 32 | - | - | - | - | -
Cc1ccc(Oc2c(CO)c(-c3ccccc3)nn2C)cc1 | 18 | . | - | . | - | -
COc1ccc(S(=O)(=O)N2CC=C(C(=O)Nc3ccc(NC(C)=O)cc3)CC2)cc1 | - | . | 22 | . | - | -
CCS(=O)(=O)C1=NN2C(=N)/C(=C\c3ccc(SCc4ccco4)o3)C(=O)N=C2S1 | - | . | - | . | - | 11
COC(=O)c1ccc(NC(=O)c2snnc2-c2ccccc2)cc1 | - | . | - | . | - | -
Cc1cc(NC(=O)CCSc2nc(-c3ccco3)cc(C(F)(F)F)n2)no1 | - | - | - | - | - | -
COc1ccc(C2CC(c3ccccc3OC(C)=O)=NN2C(=O)/C=C/c2ccccc2)cc1OC (stereo not drawn) | - | - | - | - | - | 8.5
CCOc1c(Br)cc(CNc2ccc3c(c2)OCCO3)cc1OC | - | - | - | - | 132.4 | -
COc1ccc(/C=N/NC(=O)c2cccc(O)c2)cc1Cn1nc(C)c([N+](=O)[O-])c1C | 19 | . | - | . | - | -
Cc1ccsc1/C=C1/NC(=O)N(Cc2ccc(F)cc2)C1=O | - | . | 15.0 | . | - | -
CCCCn1c(N)c(S(=O)(=O)c2ccc(C)cc2)c2nc3ccccc3nc21 | - | - | - | - | - | 9.5
Cc1n[nH]c(C)c1CCC(=O)N/N=C/c1cccs1 | . | . | . | . | - | .
O=C(COc1ccc(Cl)cc1Br)NC(=O)NCc1ccccc1 | - | - | - | - | - | -
Cc1ccccc1C(=O)N/N=C/c1ccc([N+](=O)[O-])s1 | - | - | - | - | . | -
COc1ccc(NS(=O)(=O)c2cccc(NC(=O)c3ccc(S(=O)(=O)N4CCCCCC4)cc3)c2)cc1 | 18.2 | - | - | - | - | -
Cc1ccc(-c2cc(C(F)F)n3ncc(C(=O)Nc4ccc(S(=O)(=O)Nc5ccccc5C)cc4)c3n2)cc1 | - | - | 10.4 | - | . | -
Clc1cccc(CSc2nnc(-c3c[nH]c4ccccc34)o2)c1 | - | - | - | - | - | 10
SMILES | MT stabilizer | Yeast lifespan up | HMGR II inh | Yeast growth inh | bCat nuc transl | RAM inhibit
O=C(Nc1cccc(C(F)(F)F)c1)N1CCC(c2nc(-c3ccc(F)cc3)no2)CC1 | - | - | - | - | - | 10.0
O=c1[nH]c(/C=C/c2cccc3ccccc23)nc2ccccc12 | - | . | - | . | - | -
CN(C)c1ccc(-c2noc(C3CCN(S(=O)(=O)c4cccc(C(=O)O)c4)CC3)n2)cc1 | - | - | - | - | - | 9.8
CCN(c1ccccc1)S(=O)(=O)c1ccc(Cl)nc1 | - | . | - | . | - | -
O=C(CN1C(=O)COc2ccccc21)Nc1ccc2c(c1)OCCO2 | - | 54 | - | - | - | -
CC1(C)CC(=O)c2sc(NS(C)(=O)=O)nc2C1 | - | 97 | - | - | - | -
CCOC(=O)C1=C(N)Oc2cc(O)ccc2C1c1cccc([N+](=O)[O-])c1 (stereo not drawn) | 14.9 | . | - | . | - | -
O=P(c1ccccc1)(c1ccccc1)c1nc(-c2ccccc2)oc1NCc1ccccc1 | - | . | - | . | - | -
O=C(CN1CCN(c2ncc(C(F)(F)F)cc2Cl)CC1)N1CCN(c2ncc(C(F)(F)F)cc2Cl)CC1 | - | - | - | - | . | -
Cc1cc(C(=O)COC(=O)c2ccc(Br)o2)c(C)n1Cc1ccco1 | - | . | - | . | - | 10.3
COC(=O)CCC(=O)Nc1cccc([N+](=O)[O-])c1 | - | . | - | . | - | -
COc1ccc(CCNC(=O)CSc2cn(Cc3ccccc3)c3ccccc23)cc1OC | - | - | - | - | - | 10
CN(Cc1cnn(-c2ccc(F)cc2)c1)Cc1nc(Cc2ccccc2)no1 | - | . | - | . | - | -
CCOC(=O)c1c(C)n(CC(O)CN(C)C)c2cc(Br)c(OC)cc12 (stereo not drawn) | - | . | - | . | - | -
CCOC(=O)c1ccccc1N1C(=O)CSC1=S | - | 37 | - | - | - | -
CCOc1cccc(C2NC(=S)NC(C)=C2C(=O)Nc2ccccc2)c1 (stereo not drawn) | 14 | - | - | - | - | -
Cc1nn(-c2cccc(C(F)(F)F)c2)c(Cl)c1/C=N/Nc1cccc(C(=O)O)c1 | - | - | - | 94 | - | -
CCCC(=O)N1CCN(c2ccc([N+](=O)[O-])cc2Cl)CC1 | - | - | - | - | - | -
Cc1ccc(C(=O)NN(C)c2nc3ccccc3nc2C(F)(F)F)cc1 | 41 | - | - | - | - | -
CCn1c(=O)c([N+](=O)[O-])c(N2CCN(Cc3ccc4c(c3)OCO4)CC2)c2ccccc21 | . | . | . | . | - | .
CN(C)c1ccc(/C=C(\Cl)c2nc3ccccc3s2)cc1 | - | - | - | - | - | 8.6
CCN(CC)c1ccc(C(=O)O)cc1 | - | - | - | - | - | -
COc1ccc(C2Nc3ccccc3C(=O)N2NS(=O)(=O)c2ccc(C)cc2)cc1 (stereo not drawn) | - | . | 13 | . | - | -
O=C(c1cc([N+](=O)[O-])ccc1N1CCOCC1)N1CCCC1 | - | - | - | - | - | -
O=C(c1ccccc1)N1CCC(c2nc(-c3ccc(S(=O)(=O)N4CCOCC4)cc3)no2)CC1 | - | - | - | - | - | -
SMILES | MT stabilizer | Yeast lifespan up | HMGR II inh | Yeast growth inh | bCat nuc transl | RAM inhibit
CC1(C)CC(=O)C2=C(C1)OC1=C(C(=O)CC(C)(C)C1)C2c1ccc(O)cc1O | - | 42 | - | - | - | -
CCC(=O)NC(c1cccs1)c1ccc2cccnc2c1O (stereo not drawn) | - | . | - | . | - | -
CCOC(=O)c1cnn(-c2nc(-c3ccccc3F)cs2)c1C(F)(F)F | - | - | - | - | - | -
CCSc1nnc(NC(=O)COc2cccc3ccccc23)s1 | - | - | - | - | - | 9.7
CC(/C=C/c1ccc(Cl)o1)=C\C(=O)O | - | . | . | . | - | .
CS(=O)(=O)N(CC(=O)NCc1ccncc1)C1CCCCC1 | - | . | - | . | - | -
O=C(Nc1ccc(Cl)cc1F)c1ccc(COc2c(F)c(F)c(F)c(F)c2F)o1 | - | - | - | - | - | -
